The source of these data is article PMC11462461 (Heliyon, 2024).

Series [1] concerns HCT116 cells. Briefly: MTT assay, HCT116. Particulars: Homo sapiens, HCT-116, 48 h. In kind it is cell-based. Put shortly: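 STR-authenticated, mycoplasma-tested HCT116 cells were grown in 10 % FBS medium at 37 °C. They were seeded in 96-well plates, left to attach overnight, and exposed to increasing concentrations of test compound for 48 h. DMSO-treated cells were the control. MTT formazan was solubilized and read at 570 nm. Experiments were repeated thrice, with SEM error bars.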
A general note: Tetrazolium dyes change colour on reduction, which living cells bring about.

In series [2] the test system is MDA-MB-231 cells. Briefly: MTT assay, MDA-MB-231. To be noted: Homo sapiens, MDA-MB-231, 48 h. In kind it is cell-based. The gist of the method: (§1)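 Cells were STR-authenticated and mycoplasma-tested (HEK was a gift; the others were from a national cell repository). They were cultured with 10 % FBS at 37 °C, with or without 5 % CO2, then plated in 96-well plates and allowed to attach overnight. Test compound was added at increasing concentrations for 48 h. Solubilized MTT formazan absorbance was read at 570 nm. At least three independent experiments were run.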

Series [3] has as its system HEK cells. As to the kind of experiment: MTT assay, normal kidney cells HEK. It is filed as cell-based, Human. Particulars: for IC50: Homo sapiens, HEK293, 48 h. The gist of the method:
as §1

The subject of series [4] is HeLa cells. As to the kind of experiment: MTT assay, HeLa. It is filed as cell-based. To be noted: Homo sapiens, 48 h. Put shortly:
as §1

Series [5] relates to HCT116 cells. Briefly: Hoechst/PI double staining. In kind it is cell-based, Human. Particulars: HCT116, 48 h.
Series [6] concerns HCT116 cells. Briefly: Acridine orange/PI dual staining. In kind it is cell-based, Human. Particulars: HCT116, 48 h.
Series [7] has as its system HCT116 cells. Briefly: Foci formation assay. In kind it is cell-based, Human. To be noted: HCT116, 12 days, crystal violet.

Bounds are passed on as bounds.

With `COc1ccc(-c2cc(C(=O)Nc3ccccc3)c3cc(-c4ccc(Cl)cc4)ccc3n2)cc1` [Compound 7d, 6-(4-chlorophenyl)-2-(4-methoxyphenyl)-N-phenylquinoline-4-carboxamide], the concentration for half-maximal inhibition (IC50) in series [1] is 39.8 ± 0.11 µM; in series [2] it was greater than 50 µM; in series [3], greater than 50 µM; in series [4] it was 38.3 ± 0.25 µM.

`COc1ccc(-c2cc(C(=O)Nc3ccccc3)c3cc(-c4cccs4)ccc3n2)cc1` [Compound 7e, 2-(4-methoxyphenyl)-N-phenyl-6-(thiophen-2-yl)quinoline-4-carboxamide]: the half-maximal inhibitory concentration (IC50) in series [1], in series [2], in series [3] and in series [4] was greater than 50 µM throughout.

For `COc1ccc(-c2cc(C(=O)Nc3ccccc3)c3cc(-c4cc(Cl)ccc4F)ccc3n2)cc1` [Compound 7c, 6-(5-Chloro-2-fluorophenyl)-2-(4-methoxyphenyl)-N-phenylquinoline-4-carboxamide], the half-maximal inhibitory concentration (IC50) in series [1] is 41.8 ± 0.16 µM; in series [2], greater than 50 µM; in series [3] it was greater than 50 µM; in series [4], 42.4 ± 0.37 µM.

For `COc1ccc(-c2cc(C(=O)Nc3ccccc3)c3cc(-c4ccccc4)ccc3n2)cc1` [Compound 7a, 2-(4-methoxyphenyl)-N,6-diphenylquinoline-4-carboxamide], the “propidium iodide uptake and nuclear membrane deformation” value in series [5] is “uptake of propidium iodide in concentration dependent manner with nuclear membrane deformation in dead cells”. Moreover, the concentration for half-maximal inhibition (IC50) in series [1] is 35.6 ± 0.06 µM; in series [2], 39.2 ± 0.13 µM; in series [3], greater than 50 µM; in series [4] it was 41.3 ± 0.06 µM. In series [3] (HeK), the “toxicity towards normal cell lines” value is “less toxicity towards normal cell lines”. For the same compound, the “propidium iodide uptake (live/dead cells)” value in series [6] is given as “propidium iodide uptake in concentration dependent manner”. Besides, the colony formation entry in series [7] is given as “inhibit colony formation of colon cancer cells in a concentration dependent manner”.

In the case of `COc1ccc(-c2cc(C(=O)Nc3ccccc3)c3cc(-c4cnc(Cl)c(C)c4)ccc3n2)cc1` [Compound 7g, 6-(6-Chloro-5-methylpyridin-3-yl)-2-(4-methoxyphenyl)-N-phenylquinoline-4-carboxamide], the IC50 in series [1], in series [2], in series [3] and in series [4] was greater than 50 µM in each case.

As for `COc1ccc(-c2cc(C(=O)Nc3ccccc3)c3cc(-c4cc(F)ccc4OC)ccc3n2)cc1` [Compound 7b, 6-(5-Fluoro-2-methoxyphenyl)-2-(4-methoxyphenyl)-N-phenylquinoline-4-carboxamide], the IC50 in series [1] is 43.3 ± 0.53 µM; in series [2], greater than 50 µM; in series [3], greater than 50 µM; in series [4], 41.6 ± 0.58 µM.

Turning to `COc1cccc2c1C(=O)c1c(O)c3c(c(O)c1C2=O)C[C@@](O)(C(=O)CO)C[C@@H]3O[C@H]1C[C@H](N)[C@H](O)[C@H](C)O1` [Doxorubicin, reference compound], the IC50 in series [1] came out at 1.26 ± 0.09 µM; in series [2], 5.32 ± 0.11 µM; in series [3], 8.23 ± 0.73 µM; in series [4] it was 5.04 ± 0.41 µM.

For `COc1ccc(F)cc1-c1ccc2nc(-c3ccccc3)cc(C(=O)Nc3ccccc3)c2c1` [Compound 7i, 6-(5-Fluoro-2-methoxyphenyl)-N,2-diphenylquinoline-4-carboxamide], the IC50 in series [1] was 44.2 ± 0.08 µM; in series [2], greater than 50 µM; in series [3], greater than 50 µM; in series [4], greater than 50 µM.

Turning to `O=C(Nc1ccccc1)c1cc(-c2ccccc2)nc2ccc(-c3ccccc3)cc12` [Compound 7h, N,2,6-triphenylquinoline-4-carboxamide], the half-inhibitory concentration (IC50) in series [1] was 41.6 ± 0.11 µM; in series [2], 46.3 ± 0.18 µM; in series [3] it was greater than 50 µM; in series [4] it was 43.3 ± 0.31 µM.

As for `COc1ccc(F)cc1-c1ccc2nc(-c3ccc(F)cc3)cc(C(=O)Nc3ccccc3)c2c1` [Compound 7j, 6-(5-Fluoro-2-methoxyphenyl)-2-(4-fluorophenyl)-N-phenylquinoline-4-carboxamide], the IC50 in series [1] was 42.5 ± 0.23 µM; in series [2], greater than 50 µM; in series [3] it was greater than 50 µM; in series [4], greater than 50 µM.

On to `COc1ccc(-c2cc(C(=O)Nc3ccccc3)c3cc(-c4cc(C)ccc4F)ccc3n2)cc1` [Compound 7f, 6-(2-Fluoro-5-methylphenyl)-2-(4-methoxyphenyl)-N-phenylquinoline-4-carboxamide], for which the 50% inhibitory concentration (IC50) in series [1], in series [2], in series [3] and in series [4] was greater than 50 µM each time.

In general, IC50 refers to the point on the concentration scale where inhibition reaches its midpoint. Read a low IC50 as higher potency.
